Measurements gathered from unrelated publications.
Compare with care: the assays were run in different laboratories.
ASH1L: Histone-lysine N-methyltransferase ASH1L (ASH1L, Homo sapiens, UniProt Q9NR48)
RET: Proto-oncogene tyrosine-protein kinase receptor Ret (RET, Homo sapiens, UniProt P07949)
BAZ2A bromodomain: Bromodomain adjacent to zinc finger domain protein 2A, bromodomain (BAZ2A, Homo sapiens, UniProt Q9UIF9)
CIT: Citron Rho-interacting kinase (CIT, Homo sapiens, UniProt O14578)
Nos2: Nitric oxide synthase, inducible (Nos2, Mus musculus, UniProt P29477)

| Compound | target | effect on | mode | technique | concentration | quantity | result |
| --- | --- | --- | --- | --- | --- | --- | --- |
| C[S+]([O-])c1ccc(-c2nc(-c3ccncc3)c(-c3ccc(F)cc3)[nH]2)cc1 (stereo not shown) | ASH1L | thermal stability | – | DSF | 10 µM | ΔTm | 0.31 °C |
| O=C(Nc1ccc(NC(=O)c2ccco2)cc1C(F)(F)F)Nc1ccc(NC(=O)c2ccco2)cc1C(F)(F)F | RET | enzyme activity | inhibitor | radiometric | 0.1 µM | remaining activity | 123% |
| Cc1cnc(Nc2ccc(OCCN3CCCC3)cc2)nc1Nc1cccc(S(=O)(=O)NC(C)(C)C)c1 | BAZ2A bromodomain | thermal stability | – | DSF | 10 µM | ΔTm | -0.11 °C |
| N#Cc1ccc(/C=C/CN(CC[C@H](N)C(=O)O)C[C@H]2O[C@@H](n3cnc4c(N)ncnc43)[C@H](O)[C@@H]2O)cc1 | Phenylethanolamine N-methyltransferase (PNMT, Homo sapiens, UniProt P11086) | enzyme activity | inhibitor | – | 10 µM | activity vs control | 67% |
| COc1ccc(-c2cn3cc(C(=O)N4CC(O)C4)nc3c(=O)n2C)c(F)c1 | RET | enzyme activity | inhibitor | radiometric | 0.1 µM | remaining activity | 117% |
| NS(=O)(=O)c1ccc(Nc2nc(-c3ccc(F)cc3)c3ccccc3n2)cc1 | BAZ2A bromodomain | binding | – | competition with immobilised ligand | 1 µM | remaining binding | 71% |
| CC(C)[C@@H]1NC(=O)[C@@H]2CCCN2C(=O)[C@H](Cc2ccccc2)NC(=O)CSC[C@@H](C(=O)N[C@@H](Cc2ccc(O)cc2)C(N)=O)NC(=O)[C@H](Cc2c[nH]c3ccccc23)NC(=O)[C@H](CCCCN)NC(=O)[C@H](Cc2ccccc2)N(C)C(=O)[C@H](Cc2ccccc2)NC1=O | Stimulator of interferon genes protein (STING1, Homo sapiens, UniProt Q86WV6, H232R) | binding | – | SPR | – | kon | 71000 M⁻¹ s⁻¹ |
| O=C(NCc1cccnc1-n1cnc2ccccc21)c1ccc2[nH]c(=O)[nH]c2c1 | RET | enzyme activity | inhibitor | radiometric | 10 µM | remaining activity | 90.8% |
| Oc1ccc(-c2nc(-c3ccncc3)c(-c3ccc(F)cc3)[nH]2)cc1 | ASH1L | thermal stability | – | DSF | 10 µM | ΔTm | 0.27 °C |
| Cc1nn(C)c2ncc(C(=O)NC(=O)Nc3ccc(F)c(C(F)(F)F)c3)cc12 | C5a anaphylatoxin chemotactic receptor 1 (C5AR1, Homo sapiens, UniProt P21730) | ligand displacement | – | radioligand | 10 µM | inhibition | < 10% |
| Cc1cccc(-n2ncc3c(O)c(C(=O)Nc4ccc(C)cc4F)c(=O)[nH]c32)c1 | RET | enzyme activity | inhibitor | radiometric | 10 µM | remaining activity | 79% |
| C=C(F)[C@](N)(CCCCN)C(=O)O | Lysine decarboxylase (Hafnia alvei, UniProt P05033) | enzyme activity | inhibitor | absorbance | – | KI (inactivation) | 620 µM |
| Nc1ncnc2occ(-c3ccc(NC(=O)Nc4cc(C(F)(F)F)ccc4F)cc3)c12 | CIT | cell-free assay | inhibitor | – | 20 µM | remaining signal | 1.3% |
| CCOC(=O)N1CCN(c2nc(Nc3ccc(C)cc3)c3nn[nH]c3n2)CC1 | RET | enzyme activity | inhibitor | radiometric | 10 µM | remaining activity | 154% |
| COc1cc2ncnc(Nc3ccc(Oc4ccccc4)cc3C)c2cc1OC | Tyrosine-protein kinase JAK2, JH1 (JAK2, Homo sapiens, UniProt O60674) | enzyme activity | inhibitor | – | 1 µM | inhibition | -6% |
| Cn1cncc1C1=CN(c2ncnc3[nH]cnc23)CCS1 | Serine/threonine-protein kinase LATS2 (LATS2, Homo sapiens, UniProt Q9NRM7) | enzyme activity | inhibitor | radiometric | 2 µM | inhibition | 92.9% |
| CCCOc1ccc(OC)c(F)c1C(=O)c1ccc(C(=O)N[C@@H]2CNC[C@H]2NC(=O)c2ccc3[nH]ncc3c2)cc1 | RET | enzyme activity | inhibitor | – | 0.75 µM | remaining activity | 41% |
| CC(=O)c1cccc(NC(=O)Nc2cc3c(cc2Oc2ccccc2)n(C)c(=O)n3C)c1 | RET | enzyme activity | inhibitor | radiometric | 0.1 µM | remaining activity | 104% |
| Cc1nn(CC(F)(F)F)cc1Nc1ncc(Br)c(NCc2ccc(S(N)(=O)=O)cc2)n1 | MAP/microtubule affinity-regulating kinase 4 (MARK4, Homo sapiens, UniProt Q96L34) | enzyme activity | inhibitor | radiometric | 1 µM | remaining activity | 79% |
| CC/C(=N\NC(=O)NCc1cccc(O)c1)c1ccc(O)c(C)c1O | CIT | enzyme activity | inhibitor | – | 0.1 µM | inhibition | -4.1% |
| CCN(c1cc(C#CCN2CCOCC2)cc(C(=O)NCc2c(C)cc(C)[nH]c2=O)c1C)[C@H]1CC[C@H](N(C)CCOC)CC1 | Histone-lysine N-methyltransferase EZH1 (EZH1, Homo sapiens, UniProt Q92800) | enzyme activity | inhibitor | – | 1 µM | inhibition | 98% |
| Cc1cc2c(cc1N1C(=O)c3cccc4c(Cl)ccc(c34)C1=O)n(C)c(=O)n2C | BAZ2A bromodomain | thermal stability | – | DSF | 10 µM | ΔTm | 0 °C |
| Cc1nc(O)nc(O)c1C | Nos2 | enzyme activity | inhibitor | – | 1 mM | inhibition | > 40% |
| O=C(CCCCCCCCc1ccc(O)c(O)c1)c1c(O)cccc1O | Bifunctional epoxide hydrolase 2 (EPHX2, Homo sapiens, UniProt P34913) | enzyme activity | inhibitor | fluorescence | 100 µM | inhibition | 90.9% |
| COCC(=O)Nc1cc(C(=O)N(C)CCc2c(C)n[nH]c2C)c2c(c1)ncn2Cc1ccc(F)cc1 | RET | enzyme activity | inhibitor | radiometric | 0.1 µM | remaining activity | 118% |
| Cc1ccc(C(=O)Nc2ccc(CN3CCN(C)CC3)c(C(F)(F)F)c2)cc1C#Cc1cnc2cccnn12 | CIT | enzyme activity | inhibitor | – | 23.5 nM | remaining activity | 64% |
| CCn1cc(C(=O)Nc2cccc(O)c2)c(=O)c2cc(F)c(N3CCN(C(C)=O)CC3)cc21 | RET | enzyme activity | inhibitor | radiometric | 0.1 µM | remaining activity | 90.9% |
| O=c1occcc1O | Nos2 | enzyme activity | inhibitor | – | 1 mM | inhibition | > 40% |
